Experimental data: article PMC7982131 (Circulation. Heart Failure, 2021)

Experiments:
[1] = molecular target: T1, human APJ (Homo sapiens, UniProt P35414); assay: cAMP inhibition assay, HEK293 ZF cells; type: cell-based
T1 sequence (P35414 1-380): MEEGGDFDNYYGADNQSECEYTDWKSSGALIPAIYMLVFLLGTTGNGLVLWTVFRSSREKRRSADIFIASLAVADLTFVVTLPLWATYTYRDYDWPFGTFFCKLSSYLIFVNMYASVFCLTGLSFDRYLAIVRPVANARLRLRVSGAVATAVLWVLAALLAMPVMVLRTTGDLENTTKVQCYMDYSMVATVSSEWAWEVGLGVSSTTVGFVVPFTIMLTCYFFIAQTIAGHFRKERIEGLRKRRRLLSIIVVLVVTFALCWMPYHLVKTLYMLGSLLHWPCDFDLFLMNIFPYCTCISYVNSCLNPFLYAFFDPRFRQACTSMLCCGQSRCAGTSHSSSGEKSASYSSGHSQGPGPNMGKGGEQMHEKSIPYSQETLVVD

[2] = system: RHR (renal hypertensive rat) model; assay: RHR model, subcutaneous infusion via osmotic minipump; type: in vivo; conditions: SC infusion
Outline: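 Renal hypertensive rats (male Sprague-Dawley) received test compound for 10 days by subcutaneous osmotic minipump. The low dose targeted a steady-state plasma level of ≈100 nmol/L; the high dose targeted ≈10-fold more. SV, CO and diastolic parameters were assessed by echocardiography, with cardiac fibrosis and heart weight also scored. One-way ANOVA with Tukey or Dunnett tests was used.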

[3] = system: RHR (renal hypertensive rat) model; assay: RHR model, oral QD study; type: in vivo; conditions: both doses (0.06 and 0.2 mg/kg)
[4] = Plasma concentrations of BMS-986224 in the RHR studies; type: in vivo, rat; conditions: for steady-state plasma concentration: SC 10-day infusion
Outline: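 Renal hypertensive rat model in male Sprague-Dawley rats. Dosing was either a 10-day SC infusion by osmotic minipump or oral BID dosing at 0.1 and 1 mg/kg. The SC low dose targeted a steady-state level of ≈100 nmol/L, and the high dose targeted ≈10-fold more. The oral doses targeted ≈200 nmol/L at peak or trough. Peak, trough and steady-state plasma levels were measured, and AUC(0–24) was derived.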

[5] = system: instrumented anesthetized rats; assay: Acute hemodynamics, 15-min IV infusion of BMS-986224; type: in vivo, rat; conditions: for CO percentage change from baseline / SV percentage change from baseline: 15 min
Outline: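 Male Sprague-Dawley rats (≥250 g), anesthetized and surgically instrumented, received a 15-min IV infusion of test compound at 1, 10 or 100 μg/kg per min, then a 15-min washout. Vehicle-infused rats served as comparison. SV, CO, dP/dtmax, HR and mean arterial pressure were expressed as percentage change from baseline. Plasma exposure was sampled at each dose.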

[6] = molecular target: T1, human APJ; assay: BRET-based biosensor assays; type: cell-based
[7] = system: RHR (renal hypertensive rat) model; assay: RHR model, oral BID study; type: in vivo
[8] = system: other GPCRs; assay: GPCR selectivity assays, cardiovascular receptor safety panel; type: binding, human; conditions: tested up to 30 µmol/L
[9] = Plasma exposure during and after IV infusion, anesthetized cannulated rats; type: in vivo, rat
[10] = system: instrumented anesthetized rats; assay: Acute hemodynamics, dobutamine single dose 15-min IV infusion; type: in vivo, rat; conditions: 1 μg/kg/min IV, N=8
Outline: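 Male Sprague-Dawley rats (≥250 g), anesthetized and surgically instrumented; test agents given as a 15-min IV infusion followed by a 15-min washout. Cardiac output and heart rate were expressed as percentage change from baseline during and after infusion. Paired Student t test was used for significance.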

[11] = 40 mg/kg/day SC infusion, BID study

## CCOCc1nc(O)c(-c2nnc(Cc3ccc(Cl)cn3)o2)c(O)c1-c1c(OC)cccc1OC [BMS-986224]
[1]
  EC50: 0.02 ± 0.02 nM
[2]
  other measured parameters (diastolic parameters, cardiac fibrosis, heart weight): without affecting
[2]; high dose 3 mg/kg/day, 3 mg/kg/day
  SV and CO: not noted
[3]
  SV and CO: increased
[4]; HD
  steady-state plasma concentration: 2686 nmol/L
[4]; low dose
  steady-state plasma concentration: 102 nmol/L
[4]; oral 0.1 mg/kg BID
  area under the plasma drug concentration−time curve (0–24): 3.42 µM·h
  peak plasma concentration: 205 ± 11 nmol/L
  trough plasma concentration: 25 ± 4 nmol/L
[4]; oral 1 mg/kg BID
  area under the plasma drug concentration−time curve (0–24): 34.3 µM·h
  peak plasma concentration: 2095 ± 161 nmol/L
  trough plasma concentration: 302 ± 29 nmol/L
[5]; 1 μg/kg/min IV
  CO percentage change from baseline: 8.2%
  SV percentage change from baseline: 6.0%
[5]; 10 μg/kg per minute, P<0.001 versus vehicle
  decrease in mean arterial pressure from baseline: 1.9%
[5]; 10 μg/kg/min IV
  CO percentage change from baseline: 15.4%
  SV percentage change from baseline: 12.6%
[5]; 100 μg/kg/min IV
  CO percentage change from baseline: 15.9%
  SV percentage change from baseline: 12.3%
[5]; 15-min IV infusion
  maximum increase in CO: ≈ 15%
[5]; based on the increases in CO
  maximum effective dose: 10 μg/kg per minute
  minimum effective dose: 1 μg/kg per minute
[6]
  signaling bias relative to (Pyr1) apelin-13: lack of bias
[6]; ratio of Ymax and EC50, each signaling readout
  relative activity vs (Pyr1) apelin-13, ΔLog (RA): > 0
[7]; oral BID, trough
  LV mass or EF vs vehicle: no significant differences
[8]
  binding/activity at other GPCRs: did not bind other GPCRs
[9]; 1 μg/kg per minute IV
  Plasma exposure: 95 ± 5 nmol/L
[9]; adjusted for protein binding, 1 μg/kg per minute
  free plasma concentration at the minimum effective dose: 2 nM

## CC(CCc1ccc(O)cc1)NCCc1ccc(O)c(O)c1 (centres unmarked) [Dobutamine]
[10]
  Cardiac output % change from baseline: 11.2%

## CCOC(=O)[C@H](CCc1ccccc1)N[C@@H](C)C(=O)N1CCC[C@H]1C(=O)O [Enalapril]
[7]; [11]
  LV end-diastolic volume vs vehicle: increased
  LV mass, heart weight, and EF vs vehicle: reduced
  SV, CO, and HR vs vehicle: without significant effect
